# Screening results deposited in PubChem BioAssay by Johns Hopkins Ion Channel Center.
# TRPC4 potent = TRPC4 (mouse) allosteric potentiation. Q9QUQ5. B-score at 10 µM. AID 2227. 310,000 tested, 0.42% active. HEK293 TRPC4beta/mu-opioid, DAMGO EC20, Fluo-4 Ca2+ flux; hits give high values;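 active = B-score of calcium response area above 5 SD of library B-scores, with initial fluorescence ratio within 5 SD of library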;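 also: B-score of integrated fluorescence ratio over time as area under calcium response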
# TRPC4 inh = inhibitors of mouse TRPC4 channel. HEK293 TRPC4beta/mu-opioid, DAMGO-evoked Fluo4 calcium flux; hits give low values. B-score at 10 µM. 300,000 tested, 0.39% active. AID 2247;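 active = B-score over 3 SD under the library average, no early fluorescence shift, positive overall ratio signal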
#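 material = TRPC4beta/mu-opioid receptor HEK293 cell line | probe or stimulus = sequential submaximal and maximal DAMGO stimulation | compound dosing = one concentration per compound | measured by = Fluo4 Ca2+ flux fluorescence | evaluation = integrated fluorescence ratio relative to baseline, converted to per-well B score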
# TRPC6 activator = mouse TRPC6 channel activation. HEK293-TRPC6 membrane potential dye fluorescence; hits give high values. B-score at 10 µM. 310,000 tested, 0.13% active;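 active = B-score of the integrated fluorescence ratio above library mean plus 3 SD, and starting fluorescence ratio within library mean plus 5 SD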;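 also: higher score means more depolarization so channel activation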
# Target sequence (Q61143 whole entry, looked up): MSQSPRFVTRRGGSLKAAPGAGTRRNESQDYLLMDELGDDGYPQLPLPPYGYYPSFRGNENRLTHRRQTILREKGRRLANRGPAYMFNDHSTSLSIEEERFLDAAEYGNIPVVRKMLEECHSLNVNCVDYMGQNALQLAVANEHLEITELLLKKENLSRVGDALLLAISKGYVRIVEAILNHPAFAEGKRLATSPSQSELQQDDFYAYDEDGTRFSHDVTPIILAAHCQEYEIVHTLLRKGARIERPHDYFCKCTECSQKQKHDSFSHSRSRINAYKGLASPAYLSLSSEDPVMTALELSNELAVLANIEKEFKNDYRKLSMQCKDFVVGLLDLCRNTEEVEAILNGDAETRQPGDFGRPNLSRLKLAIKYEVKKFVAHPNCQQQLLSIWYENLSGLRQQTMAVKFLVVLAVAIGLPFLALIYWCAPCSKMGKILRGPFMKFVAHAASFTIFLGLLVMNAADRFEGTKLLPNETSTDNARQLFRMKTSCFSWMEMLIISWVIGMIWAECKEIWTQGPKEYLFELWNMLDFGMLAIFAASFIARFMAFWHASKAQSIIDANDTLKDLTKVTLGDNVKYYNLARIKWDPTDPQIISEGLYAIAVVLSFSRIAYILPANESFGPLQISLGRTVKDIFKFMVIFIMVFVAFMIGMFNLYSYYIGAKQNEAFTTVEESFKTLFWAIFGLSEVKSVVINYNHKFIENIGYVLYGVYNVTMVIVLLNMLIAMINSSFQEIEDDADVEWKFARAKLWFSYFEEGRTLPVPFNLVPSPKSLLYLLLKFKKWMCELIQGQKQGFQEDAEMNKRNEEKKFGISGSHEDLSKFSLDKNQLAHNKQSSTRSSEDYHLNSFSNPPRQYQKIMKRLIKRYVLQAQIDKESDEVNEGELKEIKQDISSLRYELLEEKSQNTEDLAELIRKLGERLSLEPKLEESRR
# TRPC6 inhibitor = inhibitors of mouse TRPC6 channel; HEK293-TRPC6, membrane potential dye, ACh-evoked depolarization; hits give low values; B-score at 10 µM; 310,000 tested, 1.1% active; AID 2553;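 active = B-score under library mean minus 3 SD, initial fluorescence not abnormally high, positive integrated signal ratio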;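 also: B-score derived from integrated fluorescence ratio over the kinetic read; more negative B-score means stronger inhibition of depolarization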
# TRPC4 act = opens the mouse TRPC4 cation channel | HEK293 TRPC4beta/mu-opioid, Fluo4 calcium fluorescence; hits give high values | 310,000 tested, 0.49% active | B-score at 10 µM | Q9QUQ5;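 active = B-score above 5 SD of library B-scores, and initial fluorescence ratio not above library mean plus 5 SD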;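 also: positive B-score marks a calcium rise read as TRPC4 activation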
#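 System – HEK293 cells stably co-expressing mouse TRPC4beta and mu-opioid receptor · Signal – Fluo4 calcium-sensitive dye fluorescence, kinetic, 1 Hz baseline · Benchmarks – buffer (low) and maximal DAMGO (high) · Read-out – B score of integrated fluorescence ratio per well · Incubation – dye loading 45 min room temperature, 110 s kinetic read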
# TRPC4 sel inh 2 = second selectivity test of TRPC6 inhibitors: effect on mouse TRPC4 | shares compounds with TRPC6 inhibitor | HEK293 TRPC4/MOR, membrane potential dye fluorescence; channel activated by saturating DAMGO dose | inhibition, % at 10 µM | 920 tested, 42% active | AID 2776;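 active = compounds whose fluorescence signal differed from control wells by over 3 SD, either direction, in both duplicate plates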
# TRPC4 spec = selectivity of TRPC6 inhibitors: effect on mouse TRPC4; activity change, negative = inhibition, % at 10 µM; HEK293 TRPC4/mu-opioid, membrane potential fluorescence; shares compounds with TRPC6 inhibitor; 920 tested, 61% active;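 active = rise or fall in signal beyond 3 SD of buffer-only wells in both replicate plates, either sign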;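 also: integrated kinetic ratio of fluorescence range over baseline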
# HEK293 MPD ctr 2-1 = second counter-screen for TRPC6 inhibitors: parental HEK293 cells; shares compounds with TRPC6 inhibitor; parental HEK293 membrane potential dye fluorescence; maximal acetylcholine challenge after compound addition; signal change vs control, % at 10 µM; 920 tested, 31% active; AID 2779;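 active = membrane potential signal moving either way by over 3 SD of the maximum-effect control, in both duplicate plates, meaning non-specific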
# HEK293 MPD ctr-1 = parental HEK293 nonspecific activity of TRPC6 inhibitors; membrane potential signal change, % at 10 µM; parental HEK293 membrane potential dye fluorescence; 920 tested, 60% active; shares compounds with TRPC6 inhibitor;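 active = membrane potential signal shifting up or down by more than 3 SD of buffer-only wells, on both duplicate plates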
# HEK293 MPD ctr-2 = parental HEK293 nonspecific activity of TRPC6 modulators. shares compounds with TRPC6 inhibitor. membrane potential dye fluorescence. membrane potential signal change, % at 10 µM. 2,400 tested, 51% active;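 active = membrane potential signal moves up or down beyond 5 SD from buffer-only wells, on both duplicate plates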
# HEK293 MPD ctr 2-2 = parental HEK293 nonspecific activity of TRPC6 modulators, second screen; AID 488926; inhibition, % at 10 µM; 2,400 tested, 14% active; shares compounds with TRPC6 inhibitor; membrane potential dye fluorescence; after compound, maximal acetylcholine stimulation;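 active = membrane potential signal drops by more than 5 SD from the mean control signal, in both duplicate plates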;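 also: plate controls were acetylcholine ECmax control wells for no effect and buffer only wells for full effect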
# TRPC4/MOR mod = tests whether TRPC6 modulators also affect mouse TRPC4; shares compounds with TRPC6 inhibitor; HEK293 TRPC4/mu-opioid, membrane potential fluorescence; percent change from control (negative = decrease, positive = increase), % at 10 µM; 2,400 tested, 69% active; AID 488927;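 active = membrane potential signal moved up or down beyond 5 SD of buffer control wells, in both duplicate plates, actives on both sides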;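 also: plate controls were assay buffer wells for no effect and DAMGO maximal-effect wells for full effect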
# TRPC4/MOR inh 2 = mouse TRPC4 off-target activity of TRPC6 modulators, second screen; HEK293 TRPC4/mu-opioid, membrane potential dye fluorescence; stimulated with maximal-effect DAMGO; 2,400 tested, 55% active; shares compounds with TRPC6 inhibitor; inhibition, % at 10 µM; AID 488928;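 active = drop in membrane potential signal beyond 5 SD of the control wells in both duplicate plates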;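 also: TRPC4 counter screen for TRPC6 hits run under conditions tuned for TRPC6 not TRPC4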
# TRPC6 inh conf = confirmation of mouse TRPC6 inhibitors; 3,300 tested, 43% active; shares compounds with TRPC6 inhibitor; inhibition, % at 10 µM; HEK293-TRPC6, membrane potential dye, ACh-evoked depolarization;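 active = fluorescence ratio falls more than 5 SD below the full-stimulation control mean, in both duplicate runs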;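 also: integrated fluorescence ratio of peak minus minimum over baseline after agonist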
# TRPC6 act confirm = mouse TRPC6 activator confirmation. shares compounds with TRPC6 inhibitor. HEK293-TRPC6 membrane potential dye fluorescence, FDSS. activation, % at 10 µM. 2,800 tested, 11% active;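 active = ratio signal rise beyond 5 SD above unstimulated control wells' mean, seen in both duplicate runs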;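 also: plate controls were buffer EC0 wells for no effect and acetylcholine ECmax response for full effect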
# Active calls of the source: *; i = inactive; . = not tested or not shown. Shown are actives, neighbours in structure and some others; about 2.3% of the full set was active somewhere.
SMILES,TRPC4 potent,TRPC4 inh,TRPC6 activator,TRPC6 inhibitor,TRPC4 act,HEK293 MPD ctr-2,HEK293 MPD ctr 2-2,TRPC4/MOR mod,TRPC4/MOR inh 2,TRPC6 inh conf,TRPC6 act confirm,others
CCOC(=O)N1CCC(c2cc(=O)n3[nH]cc(C(=O)OC)c3n2)CC1,i,i,i,i,i,.,.,.,.,.,.,
COc1cccc(CN(C)C(=O)CCNC(=O)c2ccc(Br)cc2)c1,i,i,i,i,i,.,.,.,.,.,.,
CN(C)CC/C=C1\c2ccccc2COc2ccccc21,i,i,i,i,i,.,.,.,.,.,.,
CCOC(=O)c1c(NC(=O)c2c(C(=O)O)cccc2[N+](=O)[O-])sc2c1CCCC2,i,i,30*,i,i,194%*,i,31%*,i,i,116%*,
CCCCCCCn1c(=N)n(CC(=O)c2ccco2)c2ccccc21,i,i,i,-5.3*,i,94%*,i,16%*,78%*,58%*,i,
COc1ccc(C2C(C#N)=C(N)N(c3sc4c(c3C#N)CCCC4)C3=C2C(=O)CC(C)(C)C3)cc1OC (stereo not given),i,i,i,i,i,.,.,.,.,.,.,
c1ccc(N2CCN(c3ccccc3)C2c2cccnc2)cc1,i,i,i,-5.6*,i,i,i,18%*,31%*,i,.,
Cc1ccc(/C(C#N)=C\c2ccc(N3CCOCC3)o2)cc1,i,i,27*,i,i,420%*,i,98%*,i,i,115%*,
COc1ccc(C(=O)C2CCN(C(=S)Nc3ccc(F)cc3)CC2)cc1,i,i,i,i,i,.,.,.,.,.,.,
CN(C)CCNc1c2c(c(C#N)c3nc4ccccc4n13)CCCC2,i,i,i,-11*,i,.,.,.,.,73%*,i,TRPC4 sel inh 2=60%*;TRPC4 spec=-28%*;HEK293 MPD ctr 2-1=48%*;HEK293 MPD ctr-1=-384%*
O=C1c2ccccc2C(=O)N1CCCc1nc(-c2ccccn2)no1,i,i,i,-5*,i,i,i,i,i,i,i,
COc1ccc(CC(NC(=O)c2ccccc2)C(=O)NCC(=O)O)cc1 (stereo not given),i,i,i,i,i,.,.,.,.,.,.,
